# In ChEMBL document CHEMBL1121573, “2-(Aminomethyl)phenols, a new class of saluretic agents. 1. Effects of nuclear substitution” (J Med Chem, 1980):
# Values joined by “and” are separate entries in the source; they are usually repeats but may differ in a detail not shown here. Equal entries are not always repeated.
# Key:
# [1] = system: Canis familiaris; experiment: Oral diuretic activity was evaluated by measuring Cl- excretion in dog at 5 mg/kg after ip administration; format: ADME, organism-based, Canis lupus familiaris, Urine; design: dose 5 mg/kg, route intraperitoneal; conditions: in vivo
# [2] = species: Rattus norvegicus; experiment: Time taken for the decrease in arterial pressure was measured; format: functional, Artery
# [3] = system: Canis familiaris; experiment: Compound administered intravenously was evaluated for salidiuretic activity measured as sodium ion excretion in Dog; format: ADME, organism-based, Canis lupus familiaris, Urine; design: unit not given beside the values; conditions: in vivo, iv
# Summary of the method: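 Conditioned female mongrel dogs, postabsorptive, water-loaded (500 mL po) 1 h before sodium pentobarbital anesthesia (30 mg/kg iv). Bladder catheter; creatinine 4 g sc; phosphate–mannitol buffer pH 7.4 infused (3.0 mL/min) throughout. […] Urine Na+ measured; response scored 0–6.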
# [4] = system: Canis familiaris; experiment: Oral diuretic activity was evaluated by measuring Na+ excretion in dog at 0.312 mg/kg after ip administration; format: ADME, organism-based, Canis lupus familiaris, Urine; design: dose 0.312 mg/kg, route intraperitoneal; conditions: in vivo
# Summary of the method: (§1)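 Spontaneous urine was pooled with bladder urine collected by catheterization at 6 h. Volume was measured and Na+, K+ and Cl− were determined by standard methods. Values are geometric means.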
# [5] = system: Canis familiaris; experiment: Oral diuretic activity was evaluated by measuring Na+ excretion in dog at 0.625 mg/kg after ip administration; format: ADME, organism-based, Canis lupus familiaris, Urine; design: dose 0.625 mg/kg, route intraperitoneal; conditions: in vivo; summary of the method: as §1
# [6] = system: Canis familiaris; experiment: Oral diuretic activity was evaluated by measuring K+ excretion in dog at 0.625 mg/kg after […]; format: ADME, organism-based, Canis lupus familiaris, Urine; design: dose 0.625 mg/kg; conditions: in vivo; summary of the method: as §1
# [7] = system: Rattus norvegicus; experiment: Compound administered orally was evaluated for salidiuretic activity measured as sodium ion excretion in Rat; format: ADME, organism-based, Urine; conditions: in vivo, po
# Summary of the method: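 Female Charles-River rats (150–170 g), overnight on sugar diet with water ad libitum. Compound dissolved in DMF, diluted with water containing Tween 80 (final 4% DMF), given po in 5.0 mL; concurrent vehicle placebo. Three rats per metabolism cage; 0–5 h urine analysed for Na+, K+, Cl-. Values: mequiv × 100 per cage, geometric means of three cages per dose; scored 0–6 by Na+.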
# [8] = system: Rattus norvegicus; experiment: Maximum fall in mean arterial blood pressure was measured in SH rats when compound was administered at 0.078 mg/kg perorally; format: functional; conditions: route oral
# [9] = system: Canis familiaris; experiment: Oral diuretic activity was evaluated by measuring K+ excretion in dog at 0.312 mg/kg after ip administration; format: ADME, organism-based, Canis lupus familiaris, Urine; design: dose 0.312 mg/kg, route intraperitoneal; conditions: in vivo
# [10] = system: Rattus norvegicus; experiment: Oral diuretic activity was evaluated by measuring Cl- excretion in Rat at 81 mg/kg after ip administration; format: ADME, organism-based, Urine; design: dose 81 mg/kg, route intraperitoneal; conditions: in vivo
# [11] = system: Rattus norvegicus; experiment: Maximum fall in mean arterial blood pressure was measured in SH rats when compound was administered at […] mg/kg perorally; format: functional; conditions: route oral
# [12] = system: Rattus norvegicus; experiment: Maximum fall in mean arterial blood pressure was measured in SH rats when compound was administered at 0.312 mg/kg perorally; format: functional; conditions: route oral
# [13] = system: Canis familiaris; experiment: Oral diuretic activity was evaluated by measuring Cl- excretion in dog at 0.312 mg/kg after ip administration; format: ADME, organism-based, Canis lupus familiaris, Urine; design: dose 0.312 mg/kg, route intraperitoneal; conditions: in vivo
# [14] = system: Rattus norvegicus; experiment: Oral diuretic activity was evaluated by measuring K+ excretion in Rat at 3 mg/kg after po administration; conditions: in vivo
# [15] = system: Canis familiaris; experiment: Oral diuretic activity was evaluated by measuring K+ excretion in dog at 5 mg/kg after ip administration; format: ADME, organism-based, Canis lupus familiaris, Urine; design: dose 5 mg/kg, route intraperitoneal; conditions: in vivo; summary of the method: as §1
# [16] = system: Canis familiaris; experiment: Oral diuretic activity was evaluated by measuring Cl- excretion in dog at 0.625 mg/kg after ip administration; format: ADME, organism-based, Canis lupus familiaris, Urine; design: dose 0.625 mg/kg, route intraperitoneal; conditions: in vivo
# [17] = system: Rattus norvegicus; experiment: Oral diuretic activity was evaluated by measuring Cl- excretion in Rat at 3 mg/kg after ip administration; format: ADME, organism-based, Urine; design: dose 3 mg/kg, route intraperitoneal; conditions: in vivo
# [18] = system: Canis familiaris; experiment: Oral diuretic activity was evaluated by measuring K+ excretion in dog at 2 mg/kg after ip administration; format: ADME, organism-based, Canis lupus familiaris, Urine; design: dose 2 mg/kg, route intraperitoneal; conditions: in vivo; summary of the method: as §1
# [19] = system: Canis familiaris; experiment: Oral diuretic activity was evaluated by measuring Na+ excretion in dog at 5 mg/kg after ip administration; format: ADME, organism-based, Canis lupus familiaris, Urine; design: dose 5 mg/kg; conditions: in vivo
# Summary of the method: (§2)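 Dogs; spontaneous urine was pooled with bladder urine drained by catheter at the end of 6 h. Urine volume was measured, and aliquots were assayed for Na+, K+ and Cl− by standard methods. Values are geometric means, expressed as mequiv over 0–6 h.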
# [20] = system: Canis familiaris; experiment: Oral diuretic activity was evaluated by measuring Cl- excretion in dog at 2 mg/kg after ip administration; format: ADME, organism-based, Canis lupus familiaris, Urine; design: dose 2 mg/kg, route intraperitoneal; conditions: in vivo
# [21] = system: Canis familiaris; experiment: Oral diuretic activity was evaluated by measuring Na+ excretion in dog at 2 mg/kg after […]; format: ADME, organism-based, Canis lupus familiaris, Urine; design: dose 2 mg/kg; conditions: in vivo; summary of the method: as §2
# [22] = system: Rattus norvegicus; experiment: Oral diuretic activity was evaluated by measuring Cl- excretion in Rat at 27 mg/kg after ip administration; format: ADME, organism-based, Urine; design: dose 27 mg/kg, route intraperitoneal; conditions: in vivo
smiles,measurement,setting,value
CC(C)(C)c1cc(I)c(O)c(CN)c1.Cl,Diuretic activity,[1],69.6
same,Duration,[2],18 h and >24 h
same,Diuretic activity,[3],6
same,Diuretic activity,[4],13.76
same,Diuretic activity,[5],22.3
same,Diuretic activity,[6],5.1
same,Diuretic activity,[7],6
same,MAP,[8],16 mmHg
same,Diuretic activity,[9],4.34
same,Diuretic activity,[10],4.89
same,MAP,[11],38 mmHg
same,MAP,[12],26 mmHg
same,Diuretic activity,[13],19.28
same,Diuretic activity,[14],0.51
same,Diuretic activity,[15],9.9
same,Diuretic activity,[16],30.3
same,Diuretic activity,[17],2.11
same,Diuretic activity,[18],9.3
same,Diuretic activity,[19],56.8
same,Diuretic activity,[20],57
same,Diuretic activity,[21],44.9
same,Diuretic activity,[22],4.35
